Source: article PMC9162962 (European Journal of Medicinal Chemistry, 2022)

Tests used:
SARS-CoV-2 M^pro [1] = biological target: T1, SARS-CoV-2 M^pro (Severe acute respiratory syndrome coronavirus 2, UniProt P0DTD1); assay type: biochemical
SARS-CoV-2 M^pro [2] = biological target: T1, SARS-CoV-2 M^pro; assay: Enzymatic reversibility assay; assay type: biochemical; settings: 10 μM Mpro, 100 μM compound, 180 min
Summary of the method: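 Recombinant Mpro (10 μM), E. coli-expressed, held with 100 μM test compound for 180 min, then split into four portions given different numbers of ultrafiltration rounds. Retained protease diluted to 0.5 μM final; activity measured; triplicates averaged.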

SARS-CoV-2 M^pro [3] = biological target: T1, SARS-CoV-2 M^pro; assay: Mass spectrometry; assay type: binding; settings: 2 μM protease, 15 μM compound, on ice 3 h
Summary of the method: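 Mpro–test compound mixture kept on ice for 3 h, then run on a quadrupole-TOF LC-MS/MS system. Raw mass signal deconvoluted to total intact protein mass to detect adduct formation. Protein was recombinant, E. coli-expressed.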

MDCK cells = settings: MTT
Vero cells = settings: MTT
SARS-CoV-2 = settings: lungs and nose of SARS-CoV-2 infected mice; cited from earlier work

## NC(=S)N/N=C/c1ccc(-c2ccc(C(=O)O)c(O)c2)o1 [F8–B6, (E)-4-(5-((2-carbamothioylhydrazono)methyl)furan-2-yl)-2-hydroxybenzoic acid]
SARS-CoV-2 M^pro [1]
  Mechanism of inhibition (overall, kinetic and mass spectrometry studies): reversible covalent inhibitor
SARS-CoV-2 M^pro [1]; enzymatic kinetic assay, 3 h preincubation, varied substrate
  Type of inhibition from Lineweaver-Burk plot: non-competitive inhibitor
SARS-CoV-2 M^pro [1]; incubation 5, 30, 180 min (Fig. S3A-C)
  Effect of prolonged incubation on inhibition: time-dependent increase of inhibition activity
SARS-CoV-2 M^pro [2]
  Reversibility of inhibition after ultrafiltration: reversible inhibitor
SARS-CoV-2 M^pro [3]
  Covalent binding by LC-MS/MS: covalently bonded

## NC(=S)N/N=C/c1ccc(Cc2ccccc2)o1 [F8–B22, (E)-2-((5-benzylfuran-2-yl)methylene)hydrazine-1-carbothioamide]
MDCK cells
  Cytotoxicity in MDCK cells: low cytotoxicity
Vero cells
  Cytotoxicity in Vero cells: low cytotoxicity
SARS-CoV-2 M^pro [1]; ratio of IC50 values
  Potency relative to initial compound F8: 13 fold

## Cc1ccc(NC(=O)c2ccc(CN3CCN(C)CC3)cc2)cc1Nc1nc(-c2cccnc2)cs1 [Masitinib]
SARS-CoV-2
  Effect on coronavirus replication in infected mice: block the replication of coronavirus in the lungs and nose
